Only some compounds are listed: those with a hit (about 1.8% of all), similar ones and a draw of the others.
MT1-MMP act inh = blocks activation of human MT1-MMP; AID 651647; GFP/RFP ratio change, % at 20 µM; 360,000 tested, 0.061% active; P50281; HT1080 RFP-PRO-GFP cells, GFP/RFP ratio fluorescence, overnight; percent of plate control window, DMSO zero;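 active = GFP/RFP ratio change of at least 30% with cell ATP level not reduced by more than half and red fluorescence within 50% of control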
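Material – HT1080 RFP-PRO-GFP cells · Control set – DMSO wells and RFP-L50D-GFP cells · Incubation – overnight cell settling, then overnight compound exposure, 37 °C, 5% CO2 · Compound dosing – single-point 20 µM compound, 1% DMSO · Read-out – GFP/RFP fluorescence ratio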
PABP polyA inh = blocks human PABP binding to poly(A) RNA. P11940. fluorescence polarization. calls only at 35 µM. 290,000 tested, 1% active;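 note: calls also rest on retests at 20 µM and on dose response follow-up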
Target sequence (P11940 whole entry, looked up): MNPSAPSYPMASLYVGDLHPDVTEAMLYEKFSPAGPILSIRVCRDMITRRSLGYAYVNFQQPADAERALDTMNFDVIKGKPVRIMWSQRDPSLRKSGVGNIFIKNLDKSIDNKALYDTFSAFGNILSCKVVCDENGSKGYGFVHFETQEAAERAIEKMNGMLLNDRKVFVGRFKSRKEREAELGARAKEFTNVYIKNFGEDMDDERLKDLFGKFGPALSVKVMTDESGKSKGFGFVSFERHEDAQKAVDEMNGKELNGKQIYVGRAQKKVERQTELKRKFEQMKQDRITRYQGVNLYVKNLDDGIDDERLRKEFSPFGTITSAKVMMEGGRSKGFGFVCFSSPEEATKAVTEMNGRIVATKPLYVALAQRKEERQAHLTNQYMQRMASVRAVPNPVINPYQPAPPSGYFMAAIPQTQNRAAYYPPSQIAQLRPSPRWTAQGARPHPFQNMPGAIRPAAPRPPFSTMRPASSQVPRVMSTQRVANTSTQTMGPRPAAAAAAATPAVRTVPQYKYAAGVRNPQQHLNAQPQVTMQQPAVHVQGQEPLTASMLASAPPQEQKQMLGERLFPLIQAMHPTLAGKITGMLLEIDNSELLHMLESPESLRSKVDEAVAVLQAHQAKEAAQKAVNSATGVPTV
eIF4H FP inh = inhibitors of RNA binding by human eIF4H | inhibition, % at 35 µM | eIF4H fluorescence polarization binding assay | Q15056 | 290,000 tested, 0.94% active | AID 2012;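 note: calls also rest on retests at 20 µM and on dose response follow-up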
SKN-1 inh = blocks SKN-1 activity in C. elegans | C. elegans VP596 Pgst-4::GFP/RFP ratio, acrylamide-induced, 24 h | inhibition, % at 21.8 µM | 360,000 tested, 0.49% active | AID 624304;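 active = interference check ratio from 0.5 to 1.5 plus GFP to RFP signal ratio inhibition reaching or exceeding a fixed threshold, cut at about 30% in these data, passing the limit was not always enough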
PABP1 MLLE inh = inhibitors of microRNA-mediated deadenylation, human PABP1 MLLE binding; GST-MLLE / FITC-PAM2 fluorescence polarization; P11940; AID 588489; inhibition, % at 20 µM; 360,000 tested, 0.36% active; in the data active = inhibition above about 35%, passing the limit was not always enough
Of the large screens only hits and unclear results are named; the others gave an inactive call. Unless noted, the rule behind the calls is not given here.

COc1ccc(-c2cc(C(=O)N(C)Cc3nc4ccccc4c(=O)[nH]3)c3ccccc3n2)cc1OC	none (no result: PABP polyA inh, eIF4H FP inh)
CC(CC(=O)Nc1nnc(C(C)(C)C)s1)c1ccccc1 (stereo unspecified)	PABP1 MLLE inh 48
Cc1cc(NC(=O)CN2CCC(n3nnc4cc(C(F)(F)F)ccc43)CC2)no1	none
CCCSC1=N/C(=C\C=C\c2ccco2)C(=O)S1	PABP polyA inh active, eIF4H FP inh 94
Cc1ccc(Nc2c(O)nc[nH]c2=O)cc1	none (no result: PABP polyA inh, eIF4H FP inh)
COc1cc(/C=C2/SC(=S)N(Cc3ccccc3)C2=O)cc(Cl)c1O	PABP polyA inh inconclusive, eIF4H FP inh inconclusive, SKN-1 inh 36
O=C(COc1ccc(Br)cc1)NNC(=O)c1ccc(-n2cncn2)c([N+](=O)[O-])c1	PABP1 MLLE inh 57.6 (no result: PABP polyA inh, eIF4H FP inh)
O=C(NNS(=O)(=O)c1ccc([N+](=O)[O-])cc1)c1ccccc1	none (no result: PABP polyA inh, eIF4H FP inh)
CN1CCN(/N=C/c2ccc(-c3ccccc3)cc2)CC1	SKN-1 inh 79
O=C(CCN1CCN(S(=O)(=O)c2ccc(Cl)cc2)CC1)Nc1ccccc1F	none
COC(=O)CNC(c1ccccc1Cl)c1cc(Br)ccc1NS(=O)(=O)c1ccc(C)cc1 (stereo unspecified)	eIF4H FP inh active
Cn1cccc1/C=C1\CC(C(C)(C)C)C/C(=C\c2cccn2C)C1=O (stereo unspecified)	PABP polyA inh active, eIF4H FP inh 51.2
COc1ccc(CNCCC(c2ccc(OC)cc2)c2ccccc2OC)cc1 (stereo unspecified)	SKN-1 inh 38
Cn1cccc1/C=C1\Cc2ccccc2C1=O	none
COc1ccc(C(C)(O)c2nc(-c3cccc(O)c3)cs2)cc1 (stereo unspecified)	none (no result: PABP polyA inh, eIF4H FP inh)
Cc1nn(-c2ccccc2)c(C)c1C(=O)OCC(=O)N(C)c1c(N)n(Cc2ccccc2)c(=O)[nH]c1=O	none (no result: PABP polyA inh, eIF4H FP inh)
O=[N+]([O-])c1ccc(Nc2ccccc2)c2nonc12	SKN-1 inh 35.1
O=C1CC2(CCN(C(=O)c3cccc(Br)c3)CC2)Oc2ccccc21	none (no result: PABP polyA inh, eIF4H FP inh)
CCC(=O)NCc1nc2ccccc2n1Cc1ccccc1F	none
Cc1cc(C(=O)CN2C(=O)c3ccccc3C2=O)c(C)n1Cc1cccs1	none
Cc1onc(-c2ccccc2Cl)c1C(=O)NCCn1c(C)cc2ccccc21	MT1-MMP act inh 39.6
Cc1cccc(-n2nnnc2SCC(=O)c2cc(C)n(CC3CCCO3)c2C)c1 (stereo unspecified)	PABP polyA inh active, eIF4H FP inh 52.6
Nc1n[nH]c2cc(=O)n(-c3ccc(Cl)cc3)nc12	PABP polyA inh active, eIF4H FP inh 99.3
COc1ccc(/C=N/NC(=O)c2nn(-c3ccccc3)c(=O)c3c(N)scc23)cc1	eIF4H FP inh 71
Oc1ccc2ccccc2c1N=Nc1ccccn1	none
COC(=O)C1=C(C)NC(=O)/C1=C\N(C)C	PABP polyA inh active, eIF4H FP inh 78.8, SKN-1 inh 38.8, PABP1 MLLE inh 42.5
COc1ccc(Nc2cc(NCCCO)c([N+](=O)[O-])c3nonc23)cc1	none
COc1ccc(C)cc1-n1nnnc1SCn1nnc2ccccc2c1=O	PABP1 MLLE inh 46.2
O=C(COc1ccccc1)Nc1nc(-c2cccnc2)cs1	none (no result: PABP polyA inh, eIF4H FP inh)
CC(C)c1ccc(C(=O)Nc2ccc(CN3CCOCC3)cc2)cc1	SKN-1 inh 70
COC(=O)CSc1[nH]c2ccccc2c1[N+](=O)[O-]	PABP1 MLLE inh 39
O=C(CCN1CCN(S(=O)(=O)c2ccc(Cl)cc2)CC1)Nc1ccc(F)cc1	SKN-1 inh 46
O=C(CN1C(=O)/C(=C/c2ccco2)SC1=S)NC1CCS(=O)(=O)C1 (stereo unspecified)	PABP polyA inh active, eIF4H FP inh 74.2
COc1ccc(NC(=O)CNc2ccccc2N2CCCC2=O)cc1S(=O)(=O)N1CCOCC1	none (no result: PABP polyA inh, eIF4H FP inh)
CC(=O)Nc1cccc2cc(O)ccc12	none (no result: PABP polyA inh, eIF4H FP inh)
Cc1noc(C)c1CSc1ccccc1C(=O)N(C)CC(=O)Nc1cccc(F)c1	none (no result: PABP polyA inh, eIF4H FP inh)
Brc1cccc(C2Nc3cccc4cccc(c34)N2)c1	none
O=C(CN1CCN(S(=O)(=O)c2ccccc2F)CC1)Nc1ccnn1C1CCCC1	none (no result: PABP polyA inh, eIF4H FP inh)
COc1cc([N+](=O)[O-])cc(/C=C2/SC(=S)N(Cc3ccccc3)C2=O)c1O	SKN-1 inh 52
Cc1cccc(C)c1N1C(=O)c2ccccc2NC(=O)C1C(=O)NCCc1ccccc1 (stereo unspecified)	none (no result: PABP polyA inh, eIF4H FP inh, PABP1 MLLE inh)
O=C1/C(=C\c2cccc([N+](=O)[O-])c2O)SC(=S)N1Cc1ccccc1	none
Cc1cccc(N/C=C/C(=O)c2ccc(Cl)cc2)c1	none
Cc1ccc(S(=O)(=O)NCCCCC(NC(=O)OC(C)(C)C)C(=O)O)cc1 (stereo unspecified) (tested in a mixture with another compound)	SKN-1 inh 35
Nc1c(C(=O)Nc2ccc(Br)cc2)sc2nc(-c3ccco3)ccc12	PABP polyA inh active, eIF4H FP inh 81
O=C(CSc1nnc(-c2ccco2)c(-c2ccco2)n1)Nc1ccccc1	PABP polyA inh active, eIF4H FP inh 95.5
O=C(NN1C(=O)C2CC=C(Cl)CC2C1=O)c1ccncc1 (stereo unspecified)	PABP polyA inh active, eIF4H FP inh inconclusive
